From ChEMBL document CHEMBL4118103, “Synthesis and Bioactivity Investigation of the Individual Components of Cyclic Lipopeptide Antibiotics” (J Med Chem, 2018)
In brackets after ≈: the same amount, converted by molar mass. Bridge positions count the residues as written; N and C are the ends. Square brackets hold non-standard residues; d marks the D form. Peptide text beside a SMILES is read from it. * marks the point of attachment. Heptanoyl(6-Me) = CC(C)CCCCC(=O)*; X1 = CC[C@H](C)CCCCC(=O)*; Dab = NCC[C@H](N)C(=O)O; Nva = CCC[C@H](N)C(=O)O

Columns and labels:
[1] = (§1) Cytotoxicity against African green monkey Vero cells after 72 hrs by MTT assay; type: cell-based; conditions: chlorocebus sabaeus, Vero cells
Outline: (§2)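 Vero cells seeded at 2x10^3 cells/well, incubated 24 h at 37 °C, 5% CO2, then exposed to compound 72 h; MTT added for 2 h, medium removed, formazan dissolved in DMSO, absorbance read at 570 nm. Viability relative to untreated cells (100%); CC50 as mean ± SD of three independent experiments, each in triplicate.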

Escherichia coli [2] = assay: Antibacterial activity against extended-spectrum beta-lactamase producing Escherichia coli isolate 14-11 after 18 hrs by agar dilution method; type: functional; conditions: isolate 14-11, 18 h
Outline: (§3)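 Serial two-fold agar dilution per CLSI; bacteria cultured in Mueller-Hinton broth, inoculum about 10^4 cfu/spot; final concentrations 0.03-128 µg/mL; plates incubated 35 °C for 18 h. MIC = lowest concentration preventing visible growth; representative of at least two independent experiments, a third run when the two disagreed.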

Klebsiella pneumoniae [3] = assay: Antibacterial activity against extended-spectrum beta-lactamase producing Klebsiella pneumoniae 700603 after 18 hrs by agar dilution method; type: functional; conditions: Klebsiella pneumoniae, 700603, 18 h; outline: as §3
Acinetobacter baumannii = assay: Antibacterial activity against Acinetobacter baumannii ATCC 19606 after 18 hrs by agar dilution method; type: functional; conditions: ATCC 19606 = CIP 70.34 = JCM 6841, 18 h; outline: as §3
Pseudomonas aeruginosa = assay: Antibacterial activity against Pseudomonas aeruginosa ATCC 27853 after 18 hrs by agar dilution method; type: functional; conditions: ATCC 27853, 18 h; outline: as §3
Escherichia coli [4] = assay: Antibacterial activity against Escherichia coli ATCC 25922 after 18 hrs by agar dilution method; type: functional; conditions: ATCC 25922, 18 h; outline: as §3
Klebsiella pneumoniae [5] = assay: Antibacterial activity against NDM-1 producing Klebsiella pneumoniae ATCC BAA-2146 after 18 hrs by agar dilution method; type: functional; conditions: ATCC BAA-2146, 18 h; outline: as §3
[6] = Acute toxicity in iv dosed ICR mouse assessed as survival measured daily for 7 days; type: organism-based; conditions: in vivo
Outline: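 ICR mice, 18 to 22 g, 4 weeks old, 10 per group (5 male, 5 female). Four to five intravenous dose groups per compound. Survival recorded daily for 7 days. LD50 (dose per kg body weight lethal to 50%) calculated by the Bliss method. LD50 values compared by one-way ANOVA.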

Mus musculus [7] = assay: Nephrotoxicity in ICR mouse assessed as tubular dilation at 2.5 mg/kg, iv bid for 7 days measured after 2 hrs post last dose by hematoxylin and eosin staining based assay; type: toxicity, organism-based; conditions: in vivo
Outline: (§4)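 ICR mice, 18-22 g, 4 weeks old, n=8 per group (4 male, 4 female); component in saline (0.25 mg/mL, kept at 4 °C) given iv at 2.5 mg/kg twice daily, 8 h apart, for 7 days. Kidneys taken 2 h after last dose, formalin-fixed, paraffin-embedded, sectioned, H&E stained and examined by light microscopy; saline controls included.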

Mus musculus [8] = assay: Nephrotoxicity in ICR mouse assessed as pale tubular casts at 2.5 mg/kg, iv bid for 7 days measured after 2 hrs post last dose by hematoxylin and eosin staining based assay; type: toxicity, organism-based; conditions: in vivo; outline: as §4
Mus musculus [9] = assay: Nephrotoxicity in ICR mouse assessed as induction of prominent nuclei at 2.5 mg/kg, iv bid for 7 days measured after 2 hrs post last dose by hematoxylin and eosin staining based assay; type: toxicity, organism-based; conditions: in vivo; outline: as §4
Vero = assay: as §1; type: cell-based; conditions: chlorocebus sabaeus, vero, 72 h; outline: as §2

Row | Compound | CC50 at 72 h [1] | MIC (Escherichia coli [2]) | MIC (Klebsiella pneumoniae [3]) | MIC (Acinetobacter baumannii) | MIC (Pseudomonas aeruginosa) | MIC (Escherichia coli [4]) | MIC (Klebsiella pneumoniae [5]) | LD50 at 168 h [6] | Activity (Mus musculus [7]) | Activity (Mus musculus [8]) | Activity (Mus musculus [9]) | CC50 (Vero)
1 | CC[C@H](C)[C@@H]1NC(=O)[C@@H](CC(C)C)NC(=O)[C@H](CCN)NC(=O)[C@@H](NC(=O)[C@H](CCN)NC(=O)[C@@H](NC(=O)[C@H](CCN)NC(=O)CCCCC(C)C)[C@@H](C)O)CCNC(=O)[C@H]([C@@H](C)O)NC(=O)[C@H](CCN)NC(=O)[C@H](CCN)NC1=O | 199 µg/mL (≈ 172 µM) | 0.5 µg/mL (≈ 0.433 µM) | 0.5 µg/mL (≈ 0.433 µM) | 1 µg/mL (≈ 0.865 µM) | 2 µg/mL (≈ 1.73 µM) | 1 µg/mL (≈ 0.865 µM) | 1 µg/mL (≈ 0.865 µM) | 12.9 mg/kg |  |  |  | 
2 | CC(C)CCCCC(=O)N[C@@H](CCN)C(=O)N[C@H](C(=O)N[C@@H](CCN)C(=O)N[C@H]1CCNC(=O)[C@H]([C@@H](C)O)NC(=O)[C@H](CCN)NC(=O)[C@H](CCN)NC(=O)[C@H]([C@@H](C)O)NC(=O)[C@@H](CC(C)C)NC(=O)[C@H](CCN)NC1=O)[C@@H](C)O | 276 µg/mL (≈ 241 µM) | 0.25 µg/mL (≈ 0.219 µM) | 0.5 µg/mL (≈ 0.437 µM) | 1 µg/mL (≈ 0.875 µM) | 0.5 µg/mL (≈ 0.437 µM) | 0.5 µg/mL (≈ 0.437 µM) | 0.5 µg/mL (≈ 0.437 µM) | 13 mg/kg | Non-Toxic | Non-Toxic | Non-Toxic | 
3 | CC[C@H](C)CCCCC(=O)N[C@@H](CCN)C(=O)N[C@H](C(=O)N[C@@H](CCN)C(=O)N[C@H]1CCNC(=O)[C@H]([C@@H](C)O)NC(=O)[C@H](CCN)NC(=O)[C@H](CCN)NC(=O)[C@H]([C@@H](C)O)NC(=O)[C@@H](CC(C)C)NC(=O)[C@H](CCN)NC1=O)[C@@H](C)O (X1-[Dab]T[Dab][Dab][Dab][dL]T[Dab][Dab]T; lactam 4-C) | 96 µg/mL (≈ 82.9 µM) | ≤ 0.03 µg/mL | 0.25 µg/mL (≈ 0.216 µM) | 0.5 µg/mL (≈ 0.432 µM) | 1 µg/mL (≈ 0.864 µM) | 0.25 µg/mL (≈ 0.216 µM) | 0.5 µg/mL (≈ 0.432 µM) | 11.4 mg/kg |  |  |  | 
4 | CC(C)CCCCC(=O)N[C@@H](CCN)C(=O)N[C@H](C(=O)N[C@@H](CCN)C(=O)N[C@H]1CCNC(=O)[C@H]([C@@H](C)O)NC(=O)[C@H](CCN)NC(=O)[C@H](CCN)NC(=O)[C@H](C(C)C)NC(=O)[C@@H](CC(C)C)NC(=O)[C@H](CCN)NC1=O)[C@@H](C)O ({Heptanoyl(6-Me)}-[Dab]T[Dab][Dab][Dab][dL]V[Dab][Dab]T; lactam 4-C) | 225 µg/mL (≈ 197 µM) | 0.25 µg/mL (≈ 0.219 µM) | 0.5 µg/mL (≈ 0.438 µM) | 1 µg/mL (≈ 0.876 µM) | 2 µg/mL (≈ 1.75 µM) | 0.5 µg/mL (≈ 0.438 µM) | 0.5 µg/mL (≈ 0.438 µM) | 13.2 mg/kg |  |  |  | 
5 | CCC[C@@H]1NC(=O)[C@@H](CC(C)C)NC(=O)[C@H](CCN)NC(=O)[C@@H](NC(=O)[C@H](CCN)NC(=O)[C@@H](NC(=O)[C@H](CCN)NC(=O)CCCCC(C)C)[C@@H](C)O)CCNC(=O)[C@H]([C@@H](C)O)NC(=O)[C@H](CCN)NC(=O)[C@H](CCN)NC1=O ({Heptanoyl(6-Me)}-[Dab]T[Dab][Dab][Dab][dL][Nva][Dab][Dab]T; lactam 4-C) | 168 µg/mL (≈ 147 µM) | 0.25 µg/mL (≈ 0.219 µM) | 0.5 µg/mL (≈ 0.438 µM) | 0.5 µg/mL (≈ 0.438 µM) | 1 µg/mL (≈ 0.876 µM) | 0.5 µg/mL (≈ 0.438 µM) | 0.5 µg/mL (≈ 0.438 µM) | 12.4 mg/kg |  |  |  | 
6 | CC(C)CCCCC(=O)N[C@@H](CCN)C(=O)N[C@H](C(=O)N[C@H](CO)C(=O)N[C@H]1CCNC(=O)[C@H]([C@@H](C)O)NC(=O)[C@H](CCN)NC(=O)[C@H](CCN)NC(=O)[C@H]([C@@H](C)O)NC(=O)[C@@H](Cc2ccccc2)NC(=O)[C@H](CCN)NC1=O)[C@@H](C)O ({Heptanoyl(6-Me)}-[Dab]T[dS][Dab][Dab][dF]T[Dab][Dab]T; lactam 4-C) | > 500 µg/mL | 0.25 µg/mL (≈ 0.215 µM) | 0.5 µg/mL (≈ 0.429 µM) | 0.25 µg/mL (≈ 0.215 µM) | 2 µg/mL (≈ 1.72 µM) | 0.25 µg/mL (≈ 0.215 µM) | 0.5 µg/mL (≈ 0.429 µM) | 17 mg/kg | Non-Toxic | Non-Toxic | Non-Toxic | 
7 | CC(C)CCCCC(=O)N[C@@H](CCN)C(=O)N[C@H](C(=O)N[C@H](CO)C(=O)N[C@H]1CCNC(=O)[C@H]([C@@H](C)O)NC(=O)[C@H](CCN)NC(=O)[C@H](CCN)NC(=O)[C@H]([C@@H](C)O)NC(=O)[C@@H](CC(C)C)NC(=O)[C@H](CCN)NC1=O)[C@@H](C)O ({Heptanoyl(6-Me)}-[Dab]T[dS][Dab][Dab][dL]T[Dab][Dab]T; lactam 4-C) | 318 µg/mL (≈ 281 µM) | 0.12 µg/mL (≈ 0.106 µM) | 0.5 µg/mL (≈ 0.442 µM) | 0.12 µg/mL (≈ 0.106 µM) | 4 µg/mL (≈ 3.54 µM) | 0.25 µg/mL (≈ 0.221 µM) | 0.5 µg/mL (≈ 0.442 µM) | 20.5 mg/kg | Toxic | Toxic | Toxic | 
8 | CC(C)CCCCC(=O)N[C@@H](CCN)C(=O)N[C@H](C(=O)N[C@@H](CCN)C(=O)N[C@H]1CCNC(=O)[C@H]([C@@H](C)O)NC(=O)[C@H](CCN)NC(=O)[C@H](CCN)NC(=O)[C@H](CC(C)C)NC(=O)[C@@H](CC(C)C)NC(=O)[C@H](CCN)NC1=O)[C@@H](C)O [COLISTIN B] ({Heptanoyl(6-Me)}-[Dab]T[Dab][Dab][Dab][dL]L[Dab][Dab]T; lactam 4-C) | 244 µg/mL (≈ 211 µM) | 0.5 µg/mL (≈ 0.433 µM) | 1 µg/mL (≈ 0.865 µM) | 0.5 µg/mL (≈ 0.433 µM) | 2 µg/mL (≈ 1.73 µM) | 0.5 µg/mL (≈ 0.433 µM) | 1 µg/mL (≈ 0.865 µM) | 11.3 mg/kg | Non-Toxic | Non-Toxic | Non-Toxic | 
9 | CC(C)CCCCC(=O)N[C@@H](CCN)C(=O)N[C@H](C(=O)N[C@@H](CCN)C(=O)N[C@H]1CCNC(=O)[C@H]([C@@H](C)O)NC(=O)[C@H](CCN)NC(=O)[C@H](CCN)NC(=O)[C@H](CC(C)C)NC(=O)[C@@H](Cc2ccccc2)NC(=O)[C@H](CCN)NC1=O)[C@@H](C)O [POLYMYXIN B2] ({Heptanoyl(6-Me)}-[Dab]T[Dab][Dab][Dab][dF]L[Dab][Dab]T; lactam 4-C) | 159 µg/mL (≈ 134 µM) | 0.5 µg/mL (≈ 0.42 µM) | 1 µg/mL (≈ 0.841 µM) | 0.5 µg/mL (≈ 0.42 µM) | 2 µg/mL (≈ 1.68 µM) | 0.5 µg/mL (≈ 0.42 µM) | 1 µg/mL (≈ 0.841 µM) | 12.6 mg/kg | Toxic | Toxic | Toxic | 
10 | COLISTIN |  |  |  |  |  |  |  |  |  |  |  | 95 µg/mL
